# Experimental data reported in ChEMBL document CHEMBL3352430, “4-Aminopyridyl-based CYP51 inhibitors as anti-Trypanosoma cruzi drug leads with improved pharmacokinetic profile and in vivo potency” (J Med Chem, 2014).
# Activity calls are given as the source filed them. The calls are words filed in the database; no cut-off is given here.
# Assays:
# Mus musculus [1] = test: AUClast in mouse at 50 mg/kg, po in 20% HP-beta-CD; type: ADME, organism-based, Plasma; design: time 0 - last, dose 50 mg/kg, route oral; conditions: in vivo
# Outline: (§1)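 Female Swiss Webster mice, 8 weeks old, given one oral gavage dose of 50 mg/kg as a 10 mg/mL preparation in the named vehicle (20% HPβCD suspension or 20% Kolliphor). Plasma sampled at about 0.25, 0.5, 1, 2, 4, 6, 8, 12 and 24 h, n = 3 per time point. Protein precipitated with 5 volumes acetonitrile, filtered, then LC-MS/MS. Values are averages of three mice.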
# [2] = Tmax in mouse at 50 mg/kg, po in 20% Kolliphor; type: ADME, organism-based; design: dose 50 mg/kg, route oral; conditions: in vivo; outline: as §1
# Liver [3] = test: Drug uptake in mouse liver at 50 mg/kg, po in 20% Kolliphor measured at 8 hrs post dose; type: ADME, organism-based; design: dose 50 mg/kg, route oral; conditions: in vivo
# Outline: (§2)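 Female Swiss Webster mice, 8 weeks old, given a single 50 mg/kg oral gavage dose in 20% HPβCD or 20% Kolliphor. Tissues taken from three mice at 2 and 8 h post dose. Homogenized by probe sonication in PBS (1:4 w/v), protein precipitated with acetonitrile, and compound measured by LC-MS/MS in μM.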
# Liver microsome [4] = test: Half life in human liver microsomes; type: ADME
# Lung [5] = test: Drug uptake in mouse lung at 50 mg/kg, po in 20% HP-beta-CD measured at 8 hrs post dose; type: ADME, organism-based; design: dose 50 mg/kg, route oral; conditions: in vivo; outline: as §2
# C2C12 = test: Cytotoxicity against mouse C2C12 cells up to 10 uM; type: cell-based
# Outline: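 Mouse C2C12 myoblasts infected with T. cruzi CA-I/72, then exposed at 24 h postinfection to compound at 10 μM down to 5 pM in 5-fold steps for 72 h at 37 °C. Cells fixed in paraformaldehyde, stained with DAPI and scored by automated imaging. Triplicate wells; uninfected and infected untreated wells as controls.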
# [6] = Drug uptake in mouse skeletal muscle at 50 mg/kg, po in 20% Kolliphor measured at 8 hrs post dose; type: ADME, organism-based, Muscle tissue; design: dose 50 mg/kg, route oral; conditions: in vivo; outline: as §2
# Liver [7] = test: Half life in mouse liver microsomes; type: ADME
# [8] = Clearance in mouse at 50 mg/kg, po in 20% Kolliphor; type: ADME, organism-based; design: dose 50 mg/kg, route oral; conditions: in vivo; outline: as §1
# Liver [9] = test: Drug uptake in mouse liver at 50 mg/kg, po in 20% HP-beta-CD measured at 8 hrs post dose; type: ADME, organism-based; design: dose 50 mg/kg, route oral; conditions: in vivo; outline: as §2
# Heart [10] = test: Drug uptake in mouse heart at 50 mg/kg, po in 20% Kolliphor measured at 8 hrs post dose; type: ADME, organism-based; design: dose 50 mg/kg, route oral; conditions: in vivo; outline: as §2
# [11] = Half life in mouse at 50 mg/kg, po in 20% Kolliphor; type: ADME, organism-based; design: dose 50 mg/kg, route oral; conditions: in vivo; outline: as §1
# Trypanosoma cruzi [12] = test: Antitrypanosomal activity against Trypanosoma cruzi Y luc infected in mouse assessed as inhibition of parasitemia at 25 mg/kg, po bid in 20% HP-beta-CD administered for 4 consecutive days starting on day 3 of infection measured on day 7 post infection relative to vehicle-treated control; type: functional, organism-based; design: dose 25 mg/kg
# Outline: (§3)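 Female Swiss Webster mice, 8 weeks old, infected ip with 10^5 T. cruzi Y luc trypomastigotes. Only mice with detectable luminescence on day 3 were treated. Compound given by oral gavage bid for four days, as a suspension in 20% HPβCD or a solution in 20% Kolliphor, five mice per group. Vehicle group and benznidazole 50 mg/kg served as controls. On day 7, mice were injected ip with 150 mg/kg d-luciferin and imaged after 5 min under isoflurane. Percent inhibition calculated against untreated mice; two-tailed paired t test.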
# Trypanosoma cruzi [13] = test: Antitrypanosomal activity against Trypanosoma cruzi amastigotes infected in mouse C2C12 cells after 72 hrs by DAPI staining method; type: functional, organism-based; conditions: C2C12, 72 h
# [14] = Drug uptake in mouse fat at 50 mg/kg, po in 20% Kolliphor measured at 8 hrs post dose; type: ADME, organism-based, Adipose tissue; design: dose 50 mg/kg, route oral; conditions: in vivo; outline: as §2
# Cytochrome P450 3A4 = Cytochrome P450 3A4 (Homo sapiens, UniProt P08684); test: Inhibition of CYP3A4 in human liver microsomes at 1 uM; type: ADME
# Cytochrome P450 3A4, sequence (P08684 whole entry): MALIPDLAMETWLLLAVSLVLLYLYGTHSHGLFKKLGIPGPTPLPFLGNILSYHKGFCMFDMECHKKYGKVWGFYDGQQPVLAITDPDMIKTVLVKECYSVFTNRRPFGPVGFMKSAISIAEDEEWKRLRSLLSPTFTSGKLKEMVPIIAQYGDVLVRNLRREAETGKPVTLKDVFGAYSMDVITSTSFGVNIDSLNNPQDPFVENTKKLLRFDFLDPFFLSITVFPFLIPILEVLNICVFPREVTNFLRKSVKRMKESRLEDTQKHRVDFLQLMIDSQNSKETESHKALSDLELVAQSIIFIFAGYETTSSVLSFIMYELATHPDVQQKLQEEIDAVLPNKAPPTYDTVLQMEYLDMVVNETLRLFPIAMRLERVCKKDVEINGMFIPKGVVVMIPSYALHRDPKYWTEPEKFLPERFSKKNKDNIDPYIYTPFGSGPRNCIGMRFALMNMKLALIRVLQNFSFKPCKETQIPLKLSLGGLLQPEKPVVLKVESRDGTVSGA
# Mus musculus [15] = test: Toxicity in mouse assessed as mobility issues at 12.5 to 50 mg/kg, po bid in 20% HP-beta-CD; type: organism-based; design: dose 12.5-50 mg/kg, route oral; conditions: in vivo
# Outline: (§4)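 Mice in the four-day oral treatment study were given compound bid by gavage in 20% HPβCD or 20% Kolliphor. They were watched for weight loss, mobility problems and changes in appearance throughout dosing.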
# Intestine [16] = test: Drug uptake in mouse intestine at 50 mg/kg, po in 20% Kolliphor measured at 8 hrs post dose; type: ADME, organism-based; design: dose 50 mg/kg, route oral; conditions: in vivo; outline: as §2
# Lung [17] = test: Drug uptake in mouse lung at 50 mg/kg, po in 20% Kolliphor measured at 8 hrs post dose; type: ADME, organism-based; design: dose 50 mg/kg, route oral; conditions: in vivo; outline: as §2
# [18] = Drug uptake in mouse skeletal muscle at 50 mg/kg, po in 20% HP-beta-CD measured at 8 hrs post dose; type: ADME, organism-based, Muscle tissue; design: dose 50 mg/kg, route oral; conditions: in vivo; outline: as §2
# Trypanosoma cruzi [19] = test: Antitrypanosomal activity against Trypanosoma cruzi Y luc infected in mouse assessed as inhibition of parasitemia at 25 mg/kg, po bid in 20% Kolliphor administered for 4 consecutive days starting on day 3 of infection measured on day 7 post infection relative to vehicle-treated control; type: functional; outline: as §3
# Cytochrome P450 2C9 = Cytochrome P450 2C9 (Homo sapiens, UniProt P11712); test: Inhibition of CYP2C9 in human liver microsomes at 1 uM; type: ADME
# Cytochrome P450 2C9, sequence (P11712 whole entry): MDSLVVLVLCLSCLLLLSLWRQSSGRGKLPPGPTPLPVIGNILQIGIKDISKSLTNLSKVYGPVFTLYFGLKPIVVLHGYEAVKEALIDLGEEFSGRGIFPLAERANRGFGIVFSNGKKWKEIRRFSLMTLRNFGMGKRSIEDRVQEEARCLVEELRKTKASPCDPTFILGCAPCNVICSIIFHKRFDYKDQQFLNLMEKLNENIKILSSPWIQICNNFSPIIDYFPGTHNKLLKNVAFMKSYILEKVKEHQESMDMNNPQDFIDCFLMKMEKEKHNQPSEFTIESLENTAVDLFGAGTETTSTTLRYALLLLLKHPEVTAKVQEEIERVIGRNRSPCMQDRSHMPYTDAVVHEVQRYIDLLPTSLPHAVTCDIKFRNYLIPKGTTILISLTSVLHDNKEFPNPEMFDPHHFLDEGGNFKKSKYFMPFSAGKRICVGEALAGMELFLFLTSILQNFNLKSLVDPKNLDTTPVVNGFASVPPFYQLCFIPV
# Liver microsome [20] = test: Half life in rat liver microsomes; type: ADME
# Trypanosoma cruzi [21] = test: Antitrypanosomal activity against Trypanosoma cruzi Y luc infected in mouse assessed as inhibition of parasitemia at 50 mg/kg, po bid in 20% Kolliphor administered for 4 consecutive days starting on day 3 of infection measured on day 7 post infection relative to vehicle-treated control; type: functional; outline: as §3
# [22] = Drug uptake in mouse fat at 50 mg/kg, po in 20% HP-beta-CD measured at 8 hrs post dose; type: ADME, organism-based, Adipose tissue; design: dose 50 mg/kg, route oral; conditions: in vivo; outline: as §2
# Mus musculus [23] = test: Toxicity in mouse assessed as mobility issues at 12.5 to 50 mg/kg, po bid in 20% Kolliphor; type: organism-based; design: dose 12.5-50 mg/kg, route oral; conditions: in vivo; outline: as §4
# [24] = Tmax in mouse at 50 mg/kg, po in 20% HP-beta-CD; type: ADME, organism-based; design: dose 50 mg/kg, route oral; conditions: in vivo; outline: as §1
# Cytochrome P450 2D6 = Cytochrome P450 2D6 (Homo sapiens, UniProt P10635); test: Inhibition of CYP2D6 in human liver microsomes at 1 uM; type: ADME
# Cytochrome P450 2D6, sequence (P10635 whole entry): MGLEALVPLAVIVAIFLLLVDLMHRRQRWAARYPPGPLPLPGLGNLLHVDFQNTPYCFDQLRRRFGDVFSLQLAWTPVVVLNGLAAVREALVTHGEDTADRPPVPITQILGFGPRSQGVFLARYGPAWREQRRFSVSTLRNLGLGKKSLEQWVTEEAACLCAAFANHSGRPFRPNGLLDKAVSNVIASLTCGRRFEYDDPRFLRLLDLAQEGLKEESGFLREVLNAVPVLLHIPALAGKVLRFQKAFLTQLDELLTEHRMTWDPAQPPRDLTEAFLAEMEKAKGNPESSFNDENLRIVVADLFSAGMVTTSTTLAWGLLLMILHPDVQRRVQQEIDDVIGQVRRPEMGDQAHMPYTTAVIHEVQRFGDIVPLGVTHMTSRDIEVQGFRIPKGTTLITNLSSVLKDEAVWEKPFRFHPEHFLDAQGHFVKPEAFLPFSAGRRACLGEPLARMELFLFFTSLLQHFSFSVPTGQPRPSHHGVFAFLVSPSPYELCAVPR
# [25] = Cmax in mouse at 50 mg/kg, po in 20% HP-beta-CD; type: ADME, organism-based; design: dose 50 mg/kg, route oral; conditions: in vivo; outline: as §1
# Intestine [26] = test: Drug uptake in mouse intestine at 50 mg/kg, po in 20% HP-beta-CD measured at 8 hrs post dose; type: ADME, organism-based; design: dose 50 mg/kg, route oral; conditions: in vivo; outline: as §2
# Mus musculus [27] = test: Toxicity in mouse assessed as change in appearance at 12.5 to 50 mg/kg, po bid in 20% Kolliphor; type: organism-based; design: dose 12.5-50 mg/kg, route oral; conditions: in vivo; outline: as §4
# [28] = AUClast in mouse at 50 mg/kg, po in 20% Kolliphor; type: ADME, organism-based; design: time 0 - last, dose 50 mg/kg, route oral; conditions: plasma; outline: as §1
# Mus musculus [29] = test: Toxicity in mouse assessed as weight loss at 12.5 to 50 mg/kg, po bid in 20% Kolliphor; type: organism-based; design: dose 12.5-50 mg/kg, route oral; conditions: in vivo; outline: as §4
# Heart [30] = test: Drug uptake in mouse heart at 50 mg/kg, po in 20% HP-beta-CD measured at 8 hrs post dose; type: ADME, organism-based; design: dose 50 mg/kg, route oral; conditions: in vivo; outline: as §2
# Mus musculus [31] = test: Toxicity in mouse assessed as change in appearance at 12.5 to 50 mg/kg, po bid in 20% HP-beta-CD; type: organism-based; design: dose 12.5-50 mg/kg, route oral; conditions: in vivo; outline: as §4
# [32] = Half life in mouse at 50 mg/kg, po in 20% HP-beta-CD; type: ADME, organism-based; design: dose 50 mg/kg, route oral; conditions: in vivo; outline: as §1
# Mus musculus [33] = test: Toxicity in mouse assessed as weight loss at 12.5 to 50 mg/kg, po bid in 20% HP-beta-CD; type: organism-based; design: dose 12.5-50 mg/kg, route oral; conditions: in vivo; outline: as §4
# [34] = biological target: Sterol 14-alpha demethylase (Trypanosoma cruzi (strain CL Brener), UniProt Q7Z1V1); test: Binding affinity to Trypanosoma cruzi CYP51 by UV-vis titration method; conditions: read-out: Kd(app)
# Sterol 14-alpha demethylase, sequence (Q7Z1V1 whole entry): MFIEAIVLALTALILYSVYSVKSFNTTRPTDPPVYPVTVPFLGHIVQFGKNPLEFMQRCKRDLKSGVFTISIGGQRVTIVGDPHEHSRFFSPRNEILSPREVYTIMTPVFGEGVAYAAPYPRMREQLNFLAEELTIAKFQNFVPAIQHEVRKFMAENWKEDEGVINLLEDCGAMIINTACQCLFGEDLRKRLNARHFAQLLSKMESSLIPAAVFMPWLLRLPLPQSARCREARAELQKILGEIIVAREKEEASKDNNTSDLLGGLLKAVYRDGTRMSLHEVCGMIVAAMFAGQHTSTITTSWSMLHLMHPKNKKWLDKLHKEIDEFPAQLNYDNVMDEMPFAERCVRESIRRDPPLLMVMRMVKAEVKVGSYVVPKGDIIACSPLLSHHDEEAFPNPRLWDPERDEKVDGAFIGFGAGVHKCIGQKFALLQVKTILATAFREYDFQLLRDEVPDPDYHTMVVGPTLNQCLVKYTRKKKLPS
# Trypanosoma cruzi [35] = test: Antitrypanosomal activity against Trypanosoma cruzi Y luc infected in mouse assessed as inhibition of parasitemia at 50 mg/kg, po bid in 20% HP-beta-CD administered for 4 consecutive days starting on day 3 of infection measured on day 7 post infection relative to vehicle-treated control; type: functional, organism-based; design: dose 50 mg/kg; outline: as §3
# [36] = Cmax in mouse at 50 mg/kg, po in 20% Kolliphor; type: ADME, organism-based; design: dose 50 mg/kg, route oral; conditions: in vivo; outline: as §1
# Cytochrome P450 1A2 = biological target: T1, Cytochrome P450 1A2 (Homo sapiens, UniProt P05177); test: Inhibition of CYP1A2 in human liver microsomes at 1 uM; type: ADME
# T1 sequence (P05177 whole entry): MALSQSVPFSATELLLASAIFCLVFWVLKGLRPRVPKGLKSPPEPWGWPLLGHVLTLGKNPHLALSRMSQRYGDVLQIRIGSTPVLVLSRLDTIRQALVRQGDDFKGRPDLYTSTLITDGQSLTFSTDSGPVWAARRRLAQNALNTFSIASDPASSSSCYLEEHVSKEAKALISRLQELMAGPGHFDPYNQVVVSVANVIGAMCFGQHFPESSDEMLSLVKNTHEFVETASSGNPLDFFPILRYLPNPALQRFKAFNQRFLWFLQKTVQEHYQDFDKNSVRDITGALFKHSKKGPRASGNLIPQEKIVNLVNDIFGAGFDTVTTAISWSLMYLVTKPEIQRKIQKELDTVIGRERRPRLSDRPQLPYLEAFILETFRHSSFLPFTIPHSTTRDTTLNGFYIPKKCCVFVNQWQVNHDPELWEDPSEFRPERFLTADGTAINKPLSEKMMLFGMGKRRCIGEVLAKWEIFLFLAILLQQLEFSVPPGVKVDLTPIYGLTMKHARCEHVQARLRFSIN
compound,measurement,setting,value
O=C(N[C@H](Cc1c[nH]c2ccccc12)C(=O)Nc1ccncc1)c1ccc(-c2cc(C(F)(F)F)ccc2F)cc1F,AUClast,Mus musculus [1],4.55 µM·h
same,Tmax,[2],2.33 h
same,Drug uptake,Liver [3],Active
same,t1/2,Liver microsome [4],0.417 h
same,Drug uptake,Lung [5],Active
same,Activity,C2C12,Non-toxic
same,Drug uptake,[6],Active
same,t1/2,Liver [7],0.817 h
same,CL/F,[8],14.1 mL/min/kg
same,Drug uptake,Liver [9],Active
same,Drug uptake,Heart [10],Active
same,half-life,[11],3.76 h
same,inhibition,Trypanosoma cruzi [12],Active
same,EC50,Trypanosoma cruzi [13],21 nM
same,Drug uptake,[14],Active
same,inhibition (INH),Cytochrome P450 3A4,27%
same,Activity,Mus musculus [15],Non-toxic
same,Drug uptake,Intestine [16],Active
same,Drug uptake,Lung [17],Active
same,Drug uptake,[18],Active
same,inhibition in vivo at 25 mg/kg,Trypanosoma cruzi [19],63.3%
same,inhibition (INH),Cytochrome P450 2C9,90%
same,t1/2,Liver microsome [20],0.3 h
same,inhibition in vivo at 50 mg/kg,Trypanosoma cruzi [21],91.3%
same,Drug uptake,[22],Active
same,Activity,Mus musculus [23],Non-toxic
same,Tmax,[24],2 h
same,inhibition (INH),Cytochrome P450 2D6,21%
same,Cmax,[25],1.02 µM
same,Drug uptake,Intestine [26],Active
same,Activity,Mus musculus [27],Non-toxic
same,AUC(0-t),[28],106 µM·h
same,Activity,Mus musculus [29],Non-toxic
same,Drug uptake,Heart [30],Active
same,Activity,Mus musculus [31],Non-toxic
same,half-life,[32],4.87 h
same,Activity,Mus musculus [33],Non-toxic
same,Kd,[34],12 nM
same,inhibition,Trypanosoma cruzi [35],Active
same,Cmax,[36],13.6 µM
same,inhibition (INH),Cytochrome P450 1A2,-5%
